Measurements published in article PMC5088049 (Pharmacogenetics and genomics, 2016).
Where a chain is given by its changes, count along the chain named.

How the values were obtained:
Type in all cases: in vitro ADME
[1] = Kinetics of EXE reduction to 17β-DHE, pooled human liver cytosol
AKR1C1 = AKR1C1 (Homo sapiens, UniProt Q04828); assay: Kinetics of EXE reduction to 17β-DHE, recombinant AKR1C1; settings: wildtype AKR1C1
AKR1C2 = AKR1C2 (Homo sapiens, UniProt P52895); assay: Kinetics of EXE reduction to 17β-DHE, recombinant AKR1C2; settings: wildtype AKR1C2
AKR1C2 Phe46Tyr = molecular target: T1, AKR1C2 Phe46Tyr (Homo sapiens, UniProt P52895, F46Y); assay: Kinetics of EXE reduction to 17β-DHE, recombinant AKR1C2 Phe46Tyr; settings: VMAX/KM
T1 sequence (P52895 1-323 F46Y): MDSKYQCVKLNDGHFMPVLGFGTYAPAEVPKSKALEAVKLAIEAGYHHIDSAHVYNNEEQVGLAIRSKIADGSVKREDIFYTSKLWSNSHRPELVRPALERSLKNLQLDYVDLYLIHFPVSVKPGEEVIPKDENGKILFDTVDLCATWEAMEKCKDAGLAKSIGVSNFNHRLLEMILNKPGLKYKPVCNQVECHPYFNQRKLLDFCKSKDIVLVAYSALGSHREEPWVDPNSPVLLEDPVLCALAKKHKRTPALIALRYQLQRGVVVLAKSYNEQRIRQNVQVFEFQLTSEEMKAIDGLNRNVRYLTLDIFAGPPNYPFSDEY

AKR1C3 [2] = molecular target: T2, AKR1C3 (Homo sapiens, UniProt P42330); assay: Kinetics of EXE reduction to 17β-DHE, recombinant AKR1C3
AKR1C3 His5Gln = AKR1C3 His5Gln (Homo sapiens, UniProt P42330, H5Q); assay: Kinetics of EXE reduction to 17β-DHE, recombinant AKR1C3 His5Gln
AKR1C3 Glu77Gly = AKR1C3 Glu77Gly (Homo sapiens, UniProt P42330, E77G); assay: Kinetics of EXE reduction to 17β-DHE, recombinant AKR1C3 Glu77Gly; settings: for VMAX: normalized to enzyme purity
AKR1C3 Lys104Asn = AKR1C3 Lys104Asn (Homo sapiens, UniProt P42330, K104N); assay: Kinetics of EXE reduction to 17β-DHE, recombinant AKR1C3 Lys104Asn
AKR1C3 Pro180Ser = AKR1C3 Pro180Ser (Homo sapiens, UniProt P42330, P180S); assay: Kinetics of EXE reduction to 17β-DHE, recombinant AKR1C3 Pro180Ser
AKR1C4 Ser145Cys = molecular target: T3, AKR1C4 Ser145Cys (Homo sapiens, UniProt P17516, S145C); assay: Kinetics of EXE reduction to 17β-DHE, recombinant AKR1C4 Ser145Cys
T3 sequence (P17516 1-323 S145C): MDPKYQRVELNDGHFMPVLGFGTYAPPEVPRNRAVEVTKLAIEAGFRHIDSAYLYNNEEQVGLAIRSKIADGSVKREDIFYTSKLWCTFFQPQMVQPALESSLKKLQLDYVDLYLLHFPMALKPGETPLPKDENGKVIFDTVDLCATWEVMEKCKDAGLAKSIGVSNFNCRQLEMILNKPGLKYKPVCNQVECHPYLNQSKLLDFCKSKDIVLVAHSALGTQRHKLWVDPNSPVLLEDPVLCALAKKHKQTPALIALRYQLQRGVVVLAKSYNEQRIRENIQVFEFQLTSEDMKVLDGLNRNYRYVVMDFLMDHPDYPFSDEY

CBR1 [3] = molecular target: T4, CBR1 (Homo sapiens, UniProt P16152); assay: Kinetics of EXE reduction to 17β-DHE, recombinant CBR1; settings: for CLINT: VMAX/KM
T4 sequence (P16152 1-277): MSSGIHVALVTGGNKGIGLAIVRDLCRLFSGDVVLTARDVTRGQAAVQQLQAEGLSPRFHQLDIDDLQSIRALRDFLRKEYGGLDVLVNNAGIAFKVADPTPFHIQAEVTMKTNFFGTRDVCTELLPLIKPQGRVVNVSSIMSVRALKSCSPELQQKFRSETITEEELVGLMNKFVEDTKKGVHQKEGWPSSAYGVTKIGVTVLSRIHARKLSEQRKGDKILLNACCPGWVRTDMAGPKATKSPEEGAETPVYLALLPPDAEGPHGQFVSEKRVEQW

AKR1C4 = molecular target: T5, AKR1C4 (Homo sapiens, UniProt P17516); assay: Metabolite identification, overnight incubation with recombinant AKR1C4; settings: 200 µM EXE, 18-h incubation, 1.5 µg recombinant AKR1C4
T5 sequence (P17516 1-323): T3 sequence (P17516 1-323 S145C) with C145S
Summary of the method: (§1)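 Wildtype enzyme was His-tagged, expressed in E. coli BL21 (IPTG induction), Ni-NTA purified and dialysed against PBS. It was stopped with ice-cold acetonitrile and centrifuged. UPLC/ESI+ full scan (m/z 100–450) was followed by targeted MS/MS transitions. Retention times were matched to synthetic 17α/17β-dihydro standards.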

CBR1 [4] = molecular target: T4, CBR1; assay: Metabolite identification, overnight incubation with recombinant CBR1; settings: 200 µM EXE, 18-h incubation, 1.5 µg recombinant CBR1
Summary of the method: as §1

AKR1C3 [5] = molecular target: T2, AKR1C3; assay: Metabolite identification, overnight incubation with recombinant AKR1C3; settings: 200 µM EXE, 18-h incubation, 1.5 µg recombinant AKR1C3
Summary of the method: as §1

Sequence of AKR1C3 Pro180Ser (P42330 whole entry P180S): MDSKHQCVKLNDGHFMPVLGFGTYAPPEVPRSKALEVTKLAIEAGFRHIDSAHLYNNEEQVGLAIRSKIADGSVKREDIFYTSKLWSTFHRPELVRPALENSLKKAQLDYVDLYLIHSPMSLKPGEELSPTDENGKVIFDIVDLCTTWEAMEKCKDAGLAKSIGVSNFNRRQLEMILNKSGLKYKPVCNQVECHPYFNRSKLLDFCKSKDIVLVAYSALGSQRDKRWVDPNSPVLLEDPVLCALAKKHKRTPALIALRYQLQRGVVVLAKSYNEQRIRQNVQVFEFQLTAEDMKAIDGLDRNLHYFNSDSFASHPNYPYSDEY
Sequence of AKR1C3 His5Gln (P42330 whole entry H5Q): as the sequence (P42330 whole entry P180S) above, with H5Q, S180P counted along it
Sequence of AKR1C3 Glu77Gly (P42330 whole entry E77G): as the sequence (P42330 whole entry P180S) above, with E77G, S180P counted along it
Sequence of AKR1C3 Lys104Asn (P42330 whole entry K104N): as the sequence (P42330 whole entry P180S) above, with K104N, S180P counted along it
T2 sequence (P42330 whole entry): as the sequence (P42330 whole entry P180S) above, with S180P counted along it
Sequence of AKR1C2 (P52895 whole entry): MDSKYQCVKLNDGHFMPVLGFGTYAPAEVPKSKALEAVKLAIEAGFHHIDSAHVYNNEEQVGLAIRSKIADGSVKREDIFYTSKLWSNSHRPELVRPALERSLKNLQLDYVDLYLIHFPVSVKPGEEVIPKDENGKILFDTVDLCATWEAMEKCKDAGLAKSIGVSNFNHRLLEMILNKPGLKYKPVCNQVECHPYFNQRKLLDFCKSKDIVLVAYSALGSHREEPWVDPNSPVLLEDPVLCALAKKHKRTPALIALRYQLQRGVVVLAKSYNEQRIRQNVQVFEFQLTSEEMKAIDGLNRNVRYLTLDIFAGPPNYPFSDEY
Sequence of AKR1C1 (Q04828 whole entry): as the sequence (P52895 whole entry) above, with V38T, H47R, V54L, S87C, M151V, H170R, L172Q counted along it

What does the source list for `C=C1C[C@@H]2[C@H](CC[C@]3(C)C(=O)CC[C@@H]23)[C@@]2(C)C=CC(=O)C=C12` [exemestane, 6-methylenandrosa-1,4-diene-3-17-dione]?
maximum rate of 17β-DHE formation (VMAX) ([1]; 5 µg pooled HLC, 90-min incubation, EXE 0.5–400 µM): 21 ± 4.8 pmol/min/mg; Km at 90 min ([1]; human, pooled human liver cytosol, pH 7.4): 55.7 ± 1.9 µM; CLINT (AKR1C1; VMAX/KM): 0.002 µL/min/mg; VMAX (AKR1C1; normalized to enzyme purity): 71.1 ± 1.5 picomoles·min^−1·mg^−1; CLINT (AKR1C2; VMAX/KM): 0.0051 µL/min/mg; VMAX (AKR1C2; normalized to enzyme purity): 84.2 ± 15.6 picomoles·min^−1·mg^−1; CLINT (AKR1C2 Phe46Tyr): 0.0078 µL/min/mg; VMAX of AKR1C3 relative to AKR1C4 (AKR1C3 [2]; higher than AKR1C4): 36 fold; Km (AKR1C3 [2]; wildtype AKR1C3, 17β-DHE formation): 12.3 ± 1.1 µM; CLINT (AKR1C3 [2]; wildtype AKR1C3, VMAX/KM): 0.0068 µL/min/mg; VMAX (AKR1C3 [2]; wildtype AKR1C3, normalized to enzyme purity): 83.3 ± 15.4 picomoles·min^−1·mg^−1; Km (AKR1C3 His5Gln; AKR1C3 His5Gln (rs12529), 17β-DHE formation): 17.9 ± 2.9 µM; CLINT (AKR1C3 His5Gln; AKR1C3 His5Gln, VMAX/KM): 0.00021 µL/min/mg; VMAX (AKR1C3 His5Gln; AKR1C3 His5Gln, normalized to enzyme purity): 3.8 ± 0.1 picomoles·min^−1·mg^−1; Km (AKR1C3 Glu77Gly; AKR1C3 Glu77Gly (rs11551177), 17β-DHE formation): 13.9 ± 2.2 µM; CLINT (AKR1C3 Glu77Gly; AKR1C3 Glu77Gly, VMAX/KM): 0.00014 µL/min/mg; VMAX (AKR1C3 Glu77Gly; AKR1C3 Glu77Gly): 1.9 ± 0.2 picomoles·min^−1·mg^−1; VMAX (AKR1C3 Glu77Gly; AKR1C3 Glu77Gly, listed as EXE): 1.9 ± 0.2 picomoles·min^−1·mg^−1; Km (AKR1C3 Lys104Asn; AKR1C3 Lys104Asn (rs12387), 17β-DHE formation): 16.8 ± 1 µM; CLINT (AKR1C3 Lys104Asn; AKR1C3 Lys104Asn, VMAX/KM): 0.00038 µL/min/mg; VMAX (AKR1C3 Lys104Asn; AKR1C3 Lys104Asn, normalized to enzyme purity): 6.4 ± 0.3 picomoles·min^−1·mg^−1; Km (AKR1C3 Pro180Ser; AKR1C3 Pro180Ser (rs34186955), 17β-DHE formation): 11.2 ± 3.1 µM; CLINT (AKR1C3 Pro180Ser; AKR1C3 Pro180Ser, VMAX/KM): 0.00032 µL/min/mg; VMAX (AKR1C3 Pro180Ser; AKR1C3 Pro180Ser, normalized to enzyme purity): 3.6 ± 0.6 picomoles·min^−1·mg^−1; Km (AKR1C4 Ser145Cys; AKR1C4 Ser145Cys (rs3829125), 17β-DHE formation): 9.6 ± 2.4 µM; CLINT (AKR1C4 Ser145Cys; AKR1C4 Ser145Cys, VMAX/KM): 0.00061 µL/min/mg; VMAX (AKR1C4 Ser145Cys; AKR1C4 Ser145Cys, normalized to enzyme purity): 5.9 ± 1.1 picomoles·min^−1·mg^−1; rate of EXE reduction by CBR1 relative to AKR1C2 (CBR1 [3]; VMAX, faster than AKR1C2): about 11 fold; rate of 17β-DHE formation by CBR1 relative to recombinant AKR1C enzymes (CBR1 [3]; more rapid than recombinant AKR1C enzymes): 11 to 403 fold; CLINT (CBR1 [3]; wildtype CBR1): 0.0035 µL/min/mg; CLINT (CBR1 [3]; wildtype CBR1, listed as EXE): 0.0035 µL/min/mg; VMAX (CBR1 [3]; wildtype CBR1, normalized to enzyme purity): 928 ± 244 picomoles·min^−1·mg^−1; metabolites formed (AKR1C4): both stereoisomers of DHE; metabolites formed (CBR1 [4]): both stereoisomers of DHE; metabolites formed (AKR1C3 [5]): only 17β-DHE formation
